We go through two compounds from ChEMBL document CHEMBL1121994, “Ammonium 7H-purin-6-yl 1-Thio-beta-D-glucopyranosiduronate, a latent, selective anticancer agent” (J Med Chem, 1982).

Type in all cases: ADME
Series [1] in a line: Maximum velocity was determined at pH 3.38. The method, boiled down:
(§1)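 Bovine β-glucuronidase in 0.1 M potassium acetate buffer, μ = 0.1 M (KCl), 30 °C. Substrate 4.0×10⁻⁴ to 4.8×10⁻³ M final. Enzyme (30 FU; 42 000 FU when substrate was given in Me₂SO) was added after 20 min; at pH 3.38 the substrate was also added after 20 min. Initial rates came from ΔA/min at 324 nm (Δε = 2×10⁴ M⁻¹cm⁻¹), in duplicate. Vmax was normalized per Fishman unit.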

Series [2] can be described thus: Maximum velocity was determined at pH 4.4. The method in brief: as §1
Series [3] can be described thus: Maximum velocity was determined at pH 4.7. The method, boiled down:
as §1

Series [4] in a line: Maximum velocity was determined at pH 5.58. The method in brief: as §1
The species entered for series [5] is Bos taurus. The series is described as follows: Michaelis constant for hydrolysis catalyzed by Bovine Liver beta-Glucuronidase at pH 3.38. Conditions: cattle. The method in brief: as §1
The species named for series [6] is Bos taurus. The series is described as follows: Michaelis constant for hydrolysis catalyzed by Bovine Liver beta-Glucuronidase at pH 4.40. The following applies: cattle, pH 4.4. The method in brief:
as §1

Series [7] is filed under the species Bos taurus. Nature of the series: Michaelis constant for hydrolysis catalyzed by Bovine Liver beta-Glucuronidase at pH 4.7. Conditions: cattle. The method, boiled down:
as §1

Series [8] is filed under the species Bos taurus. Nature of the series: Michaelis constant for hydrolysis catalyzed by Bovine Liver beta-Glucuronidase at pH 5.58. Conditions: cattle. The method, boiled down:
as §1

A short description of series [9]: Maximum velocity was determined at pH 4.40. The following applies: pH 4.4. The method, boiled down: as §1

Consider `NC(=O)C1OC(Sc2[nH]cnc3ncnc2-3)C(O)C(O)C1O` (stereo unspecified), for which the Vmax in [1] is 7.85e-11; in series [2], 1.24e-10; in series [3] it was 9.85e-11; in series [4] it was 8.8e-11. Moreover, the “Vmax / Km” value in the series filed under Bos taurus [5] stood at 8.8e-9; in the series filed under Bos taurus [6], 1.06e-8; in the series filed under Bos taurus [7] it was 1.06e-8; in the series filed under Bos taurus [8] it was 1.04e-8.
Regarding `N.O=C(O)C1OC(Sc2[nH]cnc3ncnc2-3)C(O)C(O)C1O` (stereo unspecified), the Vmax turned out to be 3.73e-8 in [1], 3.95e-8 in [9], 3.92e-8 in series [3] and 2.18e-8 in series [4]. Besides, the “Vmax / Km” value in the series listed under Bos taurus [5] is on record as 0.000659; in the series listed under Bos taurus [6], 0.000409; in the series listed under Bos taurus [7], 0.000297; in the series listed under Bos taurus [8], 0.0000951.
